From ChEMBL document CHEMBL1143988, “11-(pyridinylphenyl)steroids--a new class of mixed-profile progesterone agonists/antagonists” (Bioorg Med Chem, 2008)
pEC50, pIC50: −log10 of the molar value.

Assays:
Assay type in all cases: functional, cell-based
[1] = target: T1, Progesterone receptor (Homo sapiens) (UniProt P06401); assay: Agonist activity at human PRB expressed in CHO cells relative to Org 2058
T1 sequence (whole entry): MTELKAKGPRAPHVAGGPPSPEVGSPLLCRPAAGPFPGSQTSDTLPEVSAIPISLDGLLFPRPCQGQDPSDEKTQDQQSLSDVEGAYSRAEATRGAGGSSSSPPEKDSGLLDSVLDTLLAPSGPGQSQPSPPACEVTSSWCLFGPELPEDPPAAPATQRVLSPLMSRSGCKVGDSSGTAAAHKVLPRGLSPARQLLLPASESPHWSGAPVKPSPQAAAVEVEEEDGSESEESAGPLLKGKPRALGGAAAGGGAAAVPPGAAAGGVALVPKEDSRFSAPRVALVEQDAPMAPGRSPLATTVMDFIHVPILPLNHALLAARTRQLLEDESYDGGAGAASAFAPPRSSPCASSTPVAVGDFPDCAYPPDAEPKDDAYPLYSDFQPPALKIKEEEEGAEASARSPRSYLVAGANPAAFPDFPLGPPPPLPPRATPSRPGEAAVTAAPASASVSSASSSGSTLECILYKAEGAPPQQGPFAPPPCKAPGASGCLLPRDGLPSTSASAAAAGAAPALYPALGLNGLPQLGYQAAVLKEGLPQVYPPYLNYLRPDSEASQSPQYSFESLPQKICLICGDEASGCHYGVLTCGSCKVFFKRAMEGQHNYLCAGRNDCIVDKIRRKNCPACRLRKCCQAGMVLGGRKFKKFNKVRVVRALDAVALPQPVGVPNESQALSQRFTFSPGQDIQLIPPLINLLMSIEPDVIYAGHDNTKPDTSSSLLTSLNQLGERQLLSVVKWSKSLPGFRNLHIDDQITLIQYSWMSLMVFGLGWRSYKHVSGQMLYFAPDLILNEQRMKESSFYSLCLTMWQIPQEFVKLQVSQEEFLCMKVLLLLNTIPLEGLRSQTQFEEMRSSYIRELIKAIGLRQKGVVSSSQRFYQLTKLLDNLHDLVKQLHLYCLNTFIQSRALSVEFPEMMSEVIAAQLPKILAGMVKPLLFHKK

[2] = target: T1, Progesterone receptor (Homo sapiens); assay: (§1) Antagonist activity at human PRB expressed in CHO cells assessed as inhibition of Org 2058 induced-transactivation relative to Org 31710
In short: (§2)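 PR-B-mediated luciferase transactivation antagonist mode, run in the same setting as the agonist assay, with 0.1 nM Org 2058 as inducer; IC50 taken from inhibition of luciferase induction. Efficacy given relative to the antagonist Org 31710, whose effect is set to 100%.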

Progesterone receptor [3] = target: T2, Progesterone receptor (Homo sapiens, UniProt P06401); assay: Antagonist activity at human PRB expressed in CHO cells assessed as inhibition of Org 2058 induced-transactivation; in short: as §2
T2 sequence (P06401 whole entry): T1 sequence (whole entry)

Progesterone receptor [4] = target: T2, Progesterone receptor; assay: as §1; in short: as §2
Progesterone receptor [5] = target: T2, Progesterone receptor; assay: Agonist activity at human PRB expressed in CHO cells

Efficacy [1] [%] | Efficacy [2] [%] | pIC50 (Progesterone receptor [3]) | pIC50 (Progesterone receptor [4]) | pEC50 (Progesterone receptor [5]) | Structure (SMILES)
52 | > 27 | 8.49 | – | – | C[C@@H]1C[C@H]2[C@@H]3CCC4=CC(=O)CCC4=C3[C@@H](c3ccc(-c4ncccn4)cc3)C[C@]2(C)[C@H]1C(=O)C1CC1
34 | 53 | 9.22 | – | – | CC[C@@H]1C[C@H]2[C@@H]3CCC4=CC(=O)CCC4=C3[C@@H](c3ccc(-c4cccnc4)cc3)C[C@]2(C)[C@H]1C(=O)C1CC1
– | – | – | 9.70 | – | CN(C)c1ccc([C@H]2C[C@@]3(C)[C@@H](CC[C@@]34CCCC4=O)[C@@H]3CCC4=CC(=O)CCC4=C32)cc1
47 | 38 | 9.21 | – | – | C=C[C@@H]1C[C@H]2[C@@H]3CCC4=CC(=O)CCC4=C3[C@@H](c3ccc(-c4cccnc4)cc3)C[C@]2(C)[C@H]1C(=O)C1CC1
20 | 62 | 9.26 | – | 9.82 | COc1ccc(-c2ccc([C@H]3C[C@@]4(C)[C@@H](CCC45CCCC5=O)[C@@H]4CCC5=CC(=O)CCC5=C43)cc2)cn1 (stereo partly drawn)
49 | 33 | 7.83 | – | – | C[C@@H]1C[C@H]2[C@@H]3CCC4=CC(=O)CCC4=C3[C@@H](c3ccc(-c4ccccn4)cc3)C[C@]2(C)[C@H]1C(=O)C1CC1
– | 100 | 9.70 | – | < 7.00 | CC(=O)O[C@]1(C(C)=O)CC[C@H]2[C@@H]3CCC4=CC(=O)CCC4=C3[C@@H](c3ccc(N(C)C)cc3)C[C@@]21C [ULIPRISTAL ACETATE]
38 | 58 | 9.89 | – | – | C[C@]12C[C@H](c3ccc(-c4cccnc4)cc3)C3=C4CCC(=O)C=C4CC[C@H]3[C@@H]1CC[C@]2(C)C(=O)C1CC1
50 | 24 | 8.50 | – | – | C[C@@H]1C[C@H]2[C@@H]3CCC4=CC(=O)CCC4=C3[C@@H](c3ccc(-c4cnc5ccccc5c4)cc3)C[C@]2(C)[C@H]1C(=O)C1CC1
36 | 66 | 9.12 | – | – | C[C@]12C[C@H](c3ccc(-c4cccnc4)cc3)C3=C4CCC(=O)C=C4CC[C@H]3[C@@H]1CC[C@@H]2C(=O)C1CC1
56 | 27 | 8.60 | – | – | C[C@@H]1C[C@H]2[C@@H]3CCC4=CC(=O)CCC4=C3[C@@H](c3ccc(-c4ccncc4)cc3)C[C@]2(C)[C@H]1C(=O)C1CC1
49 | 46 | 9.57 | – | – | C[C@@H]1C[C@H]2[C@@H]3CCC4=CC(=O)CCC4=C3[C@@H](c3ccc(-c4cccnc4)cc3)C[C@]2(C)[C@H]1C(=O)C1CC1
28 | 57 | 9.37 | – | – | COc1ccc(-c2ccc([C@H]3C[C@]4(C)[C@@H](C(=O)C5CC5)CC[C@H]4[C@@H]4CCC5=CC(=O)CCC5=C43)cc2)cn1
41 | 45 | 9.01 | – | – | C=C[C@@H]1C[C@H]2[C@@H]3CCC4=CC(=O)CCC4=C3[C@@H](c3ccc(-c4ccc(OC)nc4)cc3)C[C@]2(C)[C@H]1C(=O)C1CC1
17 | 71 | 9.48 | – | 9.54 | C[C@]12C[C@H](c3ccc(-c4cccnc4)cc3)C3=C4CCC(=O)C=C4CC[C@H]3[C@@H]1CCC21CCCC1=O (stereo partly drawn)
54 | 35 | 8.89 | – | – | C[C@@H]1C[C@H]2[C@@H]3CCC4=CC(=O)CCC4=C3[C@@H](c3ccc(-c4cnccn4)cc3)C[C@]2(C)[C@H]1C(=O)C1CC1
42 | 52 | 8.10 | – | – | CC[C@@H]1C[C@H]2[C@@H]3CCC4=CC(=O)CCC4=C3[C@@H](c3ccc(-c4ccc(OC)nc4)cc3)C[C@]2(C)[C@H]1C(=O)C1CC1
47 | 43 | 9.33 | – | – | C[C@@H]1C[C@H]2[C@@H]3CCC4=CC(=O)CCC4=C3[C@@H](c3ccc(-c4ccc(Cl)nc4)cc3)C[C@]2(C)[C@H]1C(=O)C1CC1
42 | 59 | 9.20 | – | – | COc1ccc(-c2ccc([C@H]3C[C@@]4(C)[C@@H](C[C@@H](C)[C@@H]4C(=O)C4CC4)[C@@H]4CCC5=CC(=O)CCC5=C43)cc2)cn1
– | – | – | 9.70 | – | C=C1CCO[C@]12CC[C@H]1[C@@H]3CCC4=CC(=O)CCC4[C@H]3[C@@H](c3ccc(N(C)C)cc3)C[C@@]12C (stereo partly drawn)
51 | 37 | 8.44 | – | 9.44 | C[C@@H]1C[C@H]2[C@@H]3CCC4=CC(=O)CCC4=C3[C@@H](c3ccc(-c4ccnnc4)cc3)C[C@]2(C)[C@H]1C(=O)C1CC1
51 | 50 | 8.07 | – | – | C[C@@H]1C[C@H]2[C@@H]3CCC4=CC(=O)CCC4=C3[C@@H](c3ccc(-c4ccc(F)nc4)cc3)C[C@]2(C)[C@H]1C(=O)C1CC1
– | 97 | 9.70 | – | < 7.00 | COC[C@]1(OC)CC[C@H]2[C@@H]3CCC4=CC(=O)CCC4=C3[C@@H](c3ccc(/C=N/O)cc3)C[C@@]21C [ASOPRISNIL]
